The text below walks through data of ChEMBL document CHEMBL4823264, “Efficient Dimerization Disruption of Leishmania infantum Trypanothione Reductase by Triazole-phenyl-thiazoles” (J Med Chem, 2021).

Calls of active or inactive are those of the source. The rule behind the calls is not given here.

The target in series [1] is T1, Glutathione reductase, mitochondrial (Homo sapiens) (UniProt P00390).
T1 sequence (whole entry): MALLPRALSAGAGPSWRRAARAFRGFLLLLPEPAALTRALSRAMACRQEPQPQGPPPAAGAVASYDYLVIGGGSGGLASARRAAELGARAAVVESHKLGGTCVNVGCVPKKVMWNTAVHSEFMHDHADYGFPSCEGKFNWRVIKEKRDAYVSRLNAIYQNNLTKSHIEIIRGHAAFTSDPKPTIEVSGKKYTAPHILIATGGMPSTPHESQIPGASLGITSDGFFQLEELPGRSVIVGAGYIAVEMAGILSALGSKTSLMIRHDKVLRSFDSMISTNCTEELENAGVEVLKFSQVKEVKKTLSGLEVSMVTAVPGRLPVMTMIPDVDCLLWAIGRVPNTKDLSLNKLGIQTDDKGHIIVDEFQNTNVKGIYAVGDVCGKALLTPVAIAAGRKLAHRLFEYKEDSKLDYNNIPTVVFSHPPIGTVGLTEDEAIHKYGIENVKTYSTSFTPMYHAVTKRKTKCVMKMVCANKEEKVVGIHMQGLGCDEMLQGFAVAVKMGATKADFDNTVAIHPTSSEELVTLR
Put plainly: Inhibition of recombinant human GR oxidoreductase activity by DTNB-reagent based spectrophotometric method. Put shortly:
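Recombinant hGR (7 nM) assayed at 37 °C in 40 mM HEPES pH 7.5 with 1 mM EDTA, 60 μM NADP+, 150 μM DTNB, 50 μM GSSG, 300 μM NADPH and 1.75% DMSO. TNB formation followed at 412 nm; at least three independent experiments, nonlinear regression.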

A short description of series [2]: Selectivity index, ratio of EC50 for human HepG2 cells to EC50 for promastigote stage of Leishmania infantum MCAN/ES/89/IPZ229/1/89 infected in human HepG2 cells. To be noted: read-out: Ratio EC50. Format: toxicity, cell-based.
The nature of series [3]: Selectivity index, ratio of EC50 for human HepG2 cells to EC50 for axenic amastigote stage of Leishmania infantum MCAN/ES/89/IPZ229/1/89 infected in human HepG2 cells. Format: toxicity, cell-based. The following applies: read-out: Ratio EC50.
The test system of series [4] is THP-1. Put plainly: Cytotoxicity against human THP-1 cells at 75 uM by LDH assay. The class given is cell-based. To be noted: thp-1, 75 µM. Put shortly: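 PMA-differentiated (100 ng/mL, 24 h) THP-1 macrophages infected with GFP-expressing amastigotes were exposed to compound, and viability was measured by LDH activity. The maximum concentration assayed was 75 μM. Three independent experiments.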

Series [5] is described as follows: Drug uptake in Leishmania infantum promastigotes at 25 uM after 1 hr by fluorescence microscopy analysis. The class given is ADME. To be noted: in vivo. Put shortly: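 Log-phase promastigotes exposed to 25 μM compound for 1 h at 26 °C, fixed in […], mounted on polylysine slides and imaged by fluorescence microscopy for blue compound fluorescence.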

Series [6] addresses Trypanothione reductase (Leishmania infantum) (UniProt A4HSF7). Briefly: Inhibition of recombinant His-FLAG-tagged Leishmania infantum TryR dimerization expressed in Escherichia coli […] assessed as reduction in TryR dimer at 20 uM using TS2 as substrate after 16 hrs by ELISA relative to control. Put shortly:
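HIS-FLAG-tagged LiTryR at 400 nM incubated 16 h at 37 °C in 300 mM NaCl, 50 mM Tris pH 8.0 with 3.12–75 μM compound, then centrifuged. Supernatant captured on anti-FLAG plates and detected with anti-HIS-HRP and OPD at 490 nm.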

Sequence of Trypanothione reductase (Leishmania infantum) (A4HSF7 as listed by the source): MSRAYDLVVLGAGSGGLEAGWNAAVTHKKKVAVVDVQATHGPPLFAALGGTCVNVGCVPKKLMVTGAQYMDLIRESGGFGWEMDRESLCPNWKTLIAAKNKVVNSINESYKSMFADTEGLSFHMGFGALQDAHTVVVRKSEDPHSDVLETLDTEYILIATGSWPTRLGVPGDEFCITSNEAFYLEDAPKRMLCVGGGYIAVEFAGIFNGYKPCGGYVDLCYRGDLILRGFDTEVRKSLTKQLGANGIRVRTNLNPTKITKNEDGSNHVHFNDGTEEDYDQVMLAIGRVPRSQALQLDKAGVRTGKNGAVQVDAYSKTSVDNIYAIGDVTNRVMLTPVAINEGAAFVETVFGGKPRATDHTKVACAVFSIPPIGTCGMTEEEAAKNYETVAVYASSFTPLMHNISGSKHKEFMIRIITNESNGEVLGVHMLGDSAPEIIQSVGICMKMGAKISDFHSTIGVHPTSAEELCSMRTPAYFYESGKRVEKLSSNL

For the compound `NCCCCc1cn(-c2ccc(-c3nc(-c4ccccc4)cs3)c(OCCN3CCNC3=O)c2)nn1`, the inhibition result in series [1] was “inactive”.

Regarding `COc1cc(-n2cc(CCCCN)nn2)ccc1-c1nc(CCc2ccccc2)cs1`, the selectivity ratio in series [2] was determined as 1.8.

Regarding `NCCCCc1cn(-c2ccc(-c3nc(-c4ccccc4)c(-c4ccccc4)s3)c(OCCN3CCNC3=O)c2)nn1`, the inhibition result in series [1] is “inactive”.

Regarding `COc1cc(-n2cc(CCCCN)nn2)ccc1-c1nc(CCc2ccc(-c3ccccc3)cc2)cs1`, the selectivity ratio in series [3] worked out at 1.9.

On to `NCCCCc1cn(-c2ccc(-c3nc(CCc4ccc5ccccc5c4)cs3)c(OCCN3CCNC3=O)c2)nn1`, for which, in series [1], the inhibition entry is “inactive”.

Take `NCCCCc1cn(-c2ccc(-c3nc(CCc4ccc(-c5ccccc5)cc4)cs3)c(OCCN3CCNC3=O)c2)nn1.O=C(O)C(F)(F)F`: the Activity in series [4] was determined as 100%. Besides, the inhibition entry in series [1] is “inactive”.

`NCCCc1cn(-c2ccc(-c3nc(CCc4ccc(-c5ccccc5)cc4)cs3)c(OCCN3CCNC3=O)c2)nn1.O=C(O)C(F)(F)F`: the Activity in series [4] is 100%.

As for `NCCCCc1cn(-c2ccc(-c3nc(-c4ccc(-c5ccccc5)cc4)c(-c4ccccc4)s3)c(OCCN3CCNC3=O)c2)nn1`, the selectivity ratio in series [3] stood at 1.8.

For the compound `NCCCCc1cn(-c2ccc(-c3nc(CCc4ccc(Oc5ccccc5)cc4)c(-c4ccccc4)s3)c(OCCN3CCNC3=O)c2)nn1`, the selectivity ratio in series [3] is below 1.

Turning to `NCCCCc1cn(-c2ccc(-c3nc(CCc4ccccc4)cs3)c(OCCN3CCNC3=O)c2)nn1.O=C(O)C(F)(F)F`, in series [5], the Drug uptake entry is listed as “Active”. The inhibition entry in series [1] is “inactive”.

As for `NCCCCc1cn(-c2ccc(-c3nc(-c4ccc(Oc5ccccc5)cc4)c(-c4ccccc4)s3)c(OCCN3CCNC3=O)c2)nn1`, the selectivity ratio in series [3] was at least 3.3.

Take `NCCNCc1nccn1-c1ccc(-c2nc(CCc3ccc4ccccc4c3)cs2)c(OCCN2CCNC2=O)c1`: the selectivity ratio in series [2] and in series [3] was 2.1 each time. Further, in series [6], the inhibition is 26%.

`NCCCCc1cn(-c2ccc(-c3nc(CCc4ccc(-c5ccccc5)cc4)c(-c4ccccc4)s3)c(OCCN3CCNC3=O)c2)nn1`: the selectivity ratio in series [3] worked out at 1.3.

As to `NCCNCc1nccn1-c1ccc(-c2nc(CCc3ccc(-c4ccccc4)cc3)cs2)c(OCCN2CCNC2=O)c1`, the inhibition in series [6] came to 32%.

The inhibition is the share of the control response that was lost under treatment.
